Results as given in ChEMBL document CHEMBL4130344, “Substituted arylsulphonamides as inhibitors of perforin-mediated lysis” (Eur J Med Chem, 2017).

assay: Metabolic stability in human liver microsomes assessed as parent compound remaining at 3 uM after 30 mins by LC-MS/MS method; assay type: ADME, microsome; details: read-out: Stability
Procedure, shortened: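 Compounds were tested as sodium salts. The read-out was the percentage of parent compound remaining after 30 min exposure to human microsomes.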

Structure (SMILES)	remaining at 0.5 h, 3 µM [%]
CN1Cc2cc(-c3ccc(-c4cncc(NS(=O)(=O)c5c(F)cc(F)cc5F)c4)s3)ccc2C1=O	63
CN1Cc2cc(-c3ccc(-c4cncc(NS(=O)(=O)c5ccc(C#N)cc5)c4)s3)ccc2C1=O	52
CN1Cc2cc(-c3ccc(-c4cncc(NS(=O)(=O)c5ccc([N+](=O)[O-])cc5)c4)s3)ccc2C1=O	39

Other lines, results leading:

remaining at 0.5 h, 3 µM [%]	Structure (SMILES)
57	CN1Cc2cc(-c3ccc(-c4cncc(NS(=O)(=O)c5cccc(C(F)(F)F)c5)c4)s3)ccc2C1=O
14	CN1Cc2cc(-c3ccc(-c4cncc(NS(=O)(=O)c5ccccc5C(F)(F)F)c4)s3)ccc2C1=O
